From ChEMBL document CHEMBL1772969, “Synthesis, structure-activity relationship, and antimalarial activity of ureas and thioureas of 15-membered azalides” (J Med Chem, 2011)
Values after ≈ are worked out from the molar mass of the structure shown. Active and inactive are the calls of the source. The rule behind the calls is not given here.

Assays:
[1] = Blood clearance in Sprague-Dawley rat at 10 mg/kg, iv and 30 mg/kg, po; type: ADME, organism-based; conditions: whole blood
Outline: (§1)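 Male Sprague-Dawley rats (250–300 g), crossover design. Dosed 10 mg/kg iv, then 2-day washout, then 30 mg/kg oral (free base equivalent), formulated in 1%/20% Encapsin (w/v) and saline. Blood sampled up to 24 h and analysed by LC-MS/MS. Clearance and terminal-phase Vd based on blood concentration.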

[2] = system: Plasmodium falciparum; assay: Antimalarial activity against chloroquine/pyrimethamine-resistant Plasmodium falciparum W2 after 48 hrs by [3H]hypoxanthine incorporation assay; type: functional, organism-based
Outline: (§2)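 [3H]hypoxanthine incorporation assay (Desjardins method, Milhous modification) with 48 h drug exposure. Compounds and controls were 2-fold diluted across 11 concentrations. IC50 was fitted by nonlinear logistic dose-response. Values are averaged where multiple results were generated, with relative errors usually <30%.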

[3] = system: Plasmodium berghei; assay: Antiplasmodial activity against Plasmodium berghei KBG-173 infected in sc dosed mouse administered bid for 3 days; type: functional
Outline: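 Male mice (24-30 g) were infected ip with 5 × 10⁶ P. berghei KBG-173-infected erythrocytes. Drug suspended in palm/peanut oil was given sc twice daily on days 3-5 post-infection at 160, 40 or 10 mg/kg per dose, 0.01 mL/g, in groups of 4-5. Blood films were taken day 6, then biweekly to day 31. Mice smear-negative on day 31 were counted cured. CD50 is the daily dose curing 50%.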

[4] = system: Plasmodium falciparum; assay: Antimalarial activity against chloroquine-sensitive Plasmodium falciparum D6 after 48 hrs by [3H]hypoxanthine incorporation assay; type: functional, organism-based; outline: as §2
[5] = system: THP-1; assay: Cytotoxicity against human THP1 cells after 1 to 4 hrs by MTS assay; type: cell-based
Outline: (§3)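 HepG2 and THP-1 cells grown in RPMI 1640 with 10% FBS at 37 °C, 5% CO₂, and passaged twice weekly. Compounds applied as continuous exposure. Viability read by MTS reagent, 1–4 h incubation, absorbance at 490 nm; IC₅₀ derived.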

[6] = Half life in human liver microsomes at 1 uM by LCMS analysis; type: ADME, Microsome
Outline: (§4)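 Compound at 1 μM final with 0.5 mg/mL pooled human or mouse liver microsomes, 1.3 mM NADP, 3.3 mM MgCl₂, 0.1 M PBS pH 7.4. Reaction started with 1 U/mL G6PD, shaken at 37 °C. Aliquots quenched with cold acetonitrile at 0, 10, 20, 30 and 60 min and quantified by LCMS. t₁/₂ taken from log plot of total ion chromatogram area remaining.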

[7] = Half life in mouse liver microsomes at 1 uM by LCMS analysis; type: ADME, Microsome; outline: as §4
[8] = Apparent volume of distribution during terminal phase in Sprague-Dawley rat at 10 mg/kg, iv and 30 mg/kg, po; type: ADME, organism-based; conditions: in vivo, read-out: Vz/F; outline: as §1
[9] = Half life in Sprague-Dawley rat at 10 mg/kg, iv and 30 mg/kg, po; type: ADME, organism-based; conditions: in vivo; outline: as §1
[10] = system: HepG2; assay: Cytotoxicity against human HepG2 cells after 1 to 4 hrs by MTS assay; type: cell-based; outline: as §3
[11] = Oral bioavailability in Sprague-Dawley rat at 30 mg/kg; type: ADME, organism-based; conditions: in vivo; outline: as §1
[12] = system: Plasmodium falciparum; assay: Antimalarial activity against multidrug-resistant Plasmodium falciparum TM91C235 after 48 hrs by [3H]hypoxanthine incorporation assay; type: functional, organism-based; outline: as §2
[13] = system: Plasmodium berghei; assay: Antiplasmodial activity against Plasmodium berghei KBG-173 infected in mouse assessed as mouse without parasitemia at 60 mg/kg, sc bid for 3 days measured on day 31; type: functional, organism-based; set-up: dose 60 mg/kg
Outline: (§5)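 P. berghei KBG-173: 5 × 10⁶ infected erythrocytes injected intraperitoneally into male mice (24–30 g); parasitemia 1.0–3.7% by day 3. Oil suspension given subcutaneously twice daily at 160, 40 or 10 mg/kg on days 3–5 postinfection (totals 960/240/60 mg/kg); 4–5 mice per group. Blood films on day 6, then biweekly to day 31; film-negative on day 31 counted as cured.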

[14] = system: Plasmodium berghei; assay: Antiplasmodial activity against Plasmodium berghei KBG-173 infected in mouse assessed as mouse without parasitemia at 240 mg/kg, sc bid for 3 days measured on day 31; type: functional, organism-based; set-up: dose 240 mg/kg; outline: as §5
[15] = system: Plasmodium falciparum; assay: Antimalarial activity against Plasmodium falciparum after 68 hrs; type: functional, organism-based
[16] = system: Plasmodium falciparum; assay: Ratio of compound IC50 to Azithromycin IC50 for Plasmodium falciparum; type: functional
[17] = system: Plasmodium berghei; assay: Antiplasmodial activity against Plasmodium berghei KBG-173 infected in mouse assessed as mouse without parasitemia at 960 mg/kg, sc bid for 3 days measured on day 31; type: functional, organism-based; set-up: dose 960 mg/kg; outline: as §5

Structure (SMILES)	clearance [1] [mL/min/kg]	IC50 [2] [nM]	CD50 [3] [mg/kg]	IC50 [4] [nM]	IC50 [5] [nM]	half-life at 1 µM [6] [h]	half-life at 1 µM [7] [h]	Vd/F [8] [L/kg]	half-life [9] [h]	IC50 [10] [nM]	bioavailability [11] [%]	IC50 [12] [nM]	Activity [13]	Activity [14]	IC50 [15] [µg/mL]	Ratio IC50 [16]	Activity [17]
CC[C@H]1OC(=O)[C@H](C)[C@@H](O[C@H]2C[C@@](C)(OC)[C@@H](O)[C@H](C)O2)[C@H](C)[C@@H](O[C@@H]2O[C@H](C)C[C@H](N(C)C)[C@H]2O)[C@](C)(O)C[C@@H](C)CN(CCCNC(=S)NCc2ccccc2)[C@H](C)[C@@H](O)[C@]1(C)O	4	121	285	257	47000	> 2	> 2	10.4	30	> 50000	3.4	156	–	–	–	–	–
CC[C@H]1OC(=O)[C@H](C)[C@@H](O[C@H]2C[C@@](C)(OC)[C@@H](O)[C@H](C)O2)[C@H](C)[C@@H](O[C@@H]2O[C@H](C)C[C@H](N(C)C)[C@H]2O)[C@](C)(O)C[C@@H](C)CN(CCCNC(=O)Nc2ccc3ccccc3c2)[C@H](C)[C@@H](O)[C@]1(C)O	–	127	>960	138	40000	> 2	> 2	–	–	48000	–	81	inactive	inactive	–	–	–
CC[C@H]1OC(=O)[C@H](C)[C@@H](O[C@H]2C[C@@](C)(OC)[C@@H](O)[C@H](C)O2)[C@H](C)[C@@H](O[C@@H]2O[C@H](C)C[C@H](N(C)C)[C@H]2O)[C@](C)(O)C[C@@H](C)CN(C)[C@H](C)[C@@H](O)[C@]1(C)O [AZITHROMYCIN]	11	2290	50	1040	> 50000	> 2	> 2	20	24	> 50000	33	2110	–	Active	0.5 (≈ 0.668 µM)	88	Active
CC[C@H]1OC(=O)[C@H](C)[C@@H](O[C@H]2C[C@@](C)(OC)[C@@H](O)[C@H](C)O2)[C@H](C)[C@@H](O[C@@H]2O[C@H](C)C[C@H](N(C)C)[C@H]2O)[C@](C)(O)C[C@@H](C)CN(CCCNC(=O)NC(C)c2cccc3ccccc23)[C@H](C)[C@@H](O)[C@]1(C)O (stereo partly drawn)	–	106	397.5	292	46000	> 2	> 2	–	–	> 50000	–	107	–	inactive	–	–	Active
CC[C@H]1OC(=O)[C@H](C)[C@@H](O[C@H]2C[C@@](C)(OC)[C@@H](O)[C@H](C)O2)[C@H](C)[C@@H](O[C@@H]2O[C@H](C)C[C@H](N(C)C)[C@H]2O)[C@](C)(O)C[C@@H](C)CN(CCCNC(=S)NCCCc2ccccc2)[C@H](C)[C@@H](O)[C@]1(C)O	2.3	85	780	107	15000	> 2	> 2	2.6	13.4	22000	1.3	82	inactive	–	–	–	–
CC[C@H]1OC(=O)[C@H](C)[C@@H](O[C@H]2C[C@@](C)(OC)[C@@H](O)[C@H](C)O2)[C@H](C)[C@@H](O[C@@H]2O[C@H](C)C[C@H](N(C)C)[C@H]2O)[C@](C)(O)C[C@@H](C)CN(CCCN(CCC#N)C(=S)NCCc2ccccc2)[C@H](C)[C@@H](O)[C@]1(C)O	–	51	>960	88	6000	1.72	> 2	–	–	13000	–	48	inactive	–	–	–	inactive
CC[C@H]1OC(=O)[C@H](C)[C@@H](O[C@H]2C[C@@](C)(OC)[C@@H](O)[C@H](C)O2)[C@H](C)[C@@H](O[C@@H]2O[C@H](C)C[C@H](N(C)C)[C@H]2O)[C@](C)(O)C[C@@H](C)CN(CCCN(CCC#N)C(=S)NCCCc2ccccc2)[C@H](C)[C@@H](O)[C@]1(C)O	24.5	88	800	179	5000	> 2	> 2	31.7	15.2	9000	21	62	inactive	inactive	–	–	–
CC[C@H]1OC(=O)[C@H](C)[C@@H](O[C@H]2C[C@@](C)(OC)[C@@H](O)[C@H](C)O2)[C@H](C)[C@@H](O[C@@H]2O[C@H](C)C[C@H](N(C)C)[C@H]2O)[C@](C)(O)C[C@@H](C)CN(CCCN(CCC#N)C(=O)Nc2ccc(Cl)cc2Cl)[C@H](C)[C@@H](O)[C@]1(C)O	7.7	199	420	229	15000	> 2	> 2	23.3	41.5	22000	18.4	123	–	–	–	–	Active
